# Test results published in ChEMBL document CHEMBL1671636, “Role of ampD homologs in overproduction of AmpC in clinical isolates of Pseudomonas aeruginosa” (2008).
# Assays:
# Assay type in all cases: functional
# Pseudomonas aeruginosa [1] = test: Antimicrobial activity against Pseudomonas aeruginosa isolate TX291 obtained from patient with non-cystic fibrosis by agar dilution method
# Pseudomonas aeruginosa [2] = test: Antimicrobial activity against Pseudomonas aeruginosa PAO1 by agar dilution method
# Pseudomonas aeruginosa [3] = test: Antimicrobial activity against Pseudomonas aeruginosa isolate PA367 obtained from patient with cystic fibrosis by agar dilution method
# Pseudomonas aeruginosa [4] = test: Antimicrobial activity against Pseudomonas aeruginosa isolate PA24 obtained from patient with cystic fibrosis by agar dilution method
# Pseudomonas aeruginosa [5] = test: Antimicrobial activity against Pseudomonas aeruginosa isolate TX292 obtained from patient with non-cystic fibrosis by agar dilution method
# Pseudomonas aeruginosa [6] = test: Antimicrobial activity against Pseudomonas aeruginosa isolate 164CD obtained from patient with non-cystic fibrosis by Etest
# Pseudomonas aeruginosa [7] = test: Antimicrobial activity against Pseudomonas aeruginosa isolate GB61 obtained from patient with non-cystic fibrosis by Etest
# Pseudomonas aeruginosa [8] = test: Antimicrobial activity against Pseudomonas aeruginosa isolate PA113 obtained from patient with cystic fibrosis by agar dilution method
# Pseudomonas aeruginosa [9] = test: Antimicrobial activity against Pseudomonas aeruginosa isolate GB57 obtained from patient with non-cystic fibrosis by Etest
# Pseudomonas aeruginosa [10] = test: Antimicrobial activity against Pseudomonas aeruginosa isolate PA22 obtained from patient with cystic fibrosis by agar dilution method
# Pseudomonas aeruginosa [11] = test: Antimicrobial activity against Pseudomonas aeruginosa isolate PA113 harboring beta-lactamase AmpD1 Gly148Ala, Asp183Tyr mutant obtained from patient with cystic fibrosis by agar dilution method
# Pseudomonas aeruginosa [12] = test: Antimicrobial activity against Pseudomonas aeruginosa isolate PA22 obtained from patient with cystic fibrosis harboring beta-lactamase AmpD1 Gly148ala and Asp183Tyr mutant by disk diffusion method
# Procedure, shortened: (§1)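 Each ampD homolog gene, from PAO1 or the clinical isolate, was tested in a plasmid model system. An AmpD-deficient E. coli strain (JRG582) carrying an inducible genetic system was complemented with the gene. Read-out was the ceftazidime inhibition zone diameter in mm; lack of complementation gives a ceftazidime-resistant phenotype.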
# Pseudomonas aeruginosa [13] = test: Antimicrobial activity against Pseudomonas aeruginosa isolate GB57 harboring beta-lactamase AmpD1 Val10Ile mutant obtained from patient with non-cystic fibrosis by Etest
# Pseudomonas aeruginosa [14] = test: Antimicrobial activity against Pseudomonas aeruginosa isolate GB57 obtained from patient with non-cystic fibrosis by broth microdilution method
# Pseudomonas aeruginosa [15] = test: Antimicrobial activity against Pseudomonas aeruginosa isolate GB61 harboring beta-lactamase AmpD1 Gly148Ala mutant obtained from patient with non-cystic fibrosis by Etest
# Pseudomonas aeruginosa [16] = test: Antimicrobial activity against Pseudomonas aeruginosa isolate PA367 obtained from patient with cystic fibrosis harboring beta-lactamase AmpDh3 Asp137Gly, Ala219Thr mutant by disk diffusion method; procedure, shortened: as §1
# Pseudomonas aeruginosa [17] = test: Antimicrobial activity against Pseudomonas aeruginosa isolate PA367 obtained from patient with cystic fibrosis harboring beta-lactamase AmpD1 Gly148ala and Asp183Tyr mutant by disk diffusion method; procedure, shortened: as §1
# Pseudomonas aeruginosa [18] = test: Antimicrobial activity against Pseudomonas aeruginosa PAO1 expressing beta-lactamase AmpDh2 by disk diffusion method; procedure, shortened: as §1
# Pseudomonas aeruginosa [19] = test: Antimicrobial activity against Pseudomonas aeruginosa isolate TX291 harboring beta-lactamase AmpDh3 Ala208Val mutant obtained from patient with non-cystic fibrosis by agar dilution method
# Pseudomonas aeruginosa [20] = test: Antimicrobial activity against Pseudomonas aeruginosa isolate GB61 obtained from patient with non-cystic fibrosis by broth microdilution method
# Pseudomonas aeruginosa [21] = test: Antimicrobial activity against Pseudomonas aeruginosa isolate PA113 harboring beta-lactamase AmpDh3 Ala219Thr mutant obtained from patient with cystic fibrosis by agar dilution method
# Pseudomonas aeruginosa [22] = test: Antimicrobial activity against Pseudomonas aeruginosa isolate TX291 harboring beta-lactamase AmpD1 11-nt deletion at nt 5064907 and frameshift mutation obtained from patient with non-cystic fibrosis by agar dilution method
# Pseudomonas aeruginosa [23] = test: Antimicrobial activity against Pseudomonas aeruginosa PAO1 expressing beta-lactamase AmpDh3 by disk diffusion method; procedure, shortened: as §1
# Pseudomonas aeruginosa [24] = test: Antimicrobial activity against Pseudomonas aeruginosa PAO1 expressing beta-lactamase AmpD1 by disk diffusion method; procedure, shortened: as §1
# Pseudomonas aeruginosa [25] = test: Antimicrobial activity against Pseudomonas aeruginosa isolate 164CD harboring beta-lactamase AmpDh3 Ile67Thr mutant obtained from patient with non-cystic fibrosis by agar dilution method
# Pseudomonas aeruginosa [26] = test: Antimicrobial activity against Pseudomonas aeruginosa isolate PA24 obtained from patient with cystic fibrosis harboring beta-lactamase AmpDh3 Ala219Thr mutant by disk diffusion method; procedure, shortened: as §1
# Pseudomonas aeruginosa [27] = test: Antimicrobial activity against Pseudomonas aeruginosa isolate PA22 obtained from patient with cystic fibrosis harboring beta-lactamase AmpDh3 Asp137Gly, Ala219Thr mutant by disk diffusion method; procedure, shortened: as §1
# Pseudomonas aeruginosa [28] = test: Antimicrobial activity against Pseudomonas aeruginosa isolate PA24 obtained from patient with cystic fibrosis harboring beta-lactamase AmpD1 12-nt deletion at nucleotide 5064908 and deletion of codons 144-147 by disk diffusion method; procedure, shortened: as §1
# Pseudomonas aeruginosa [29] = test: Antimicrobial activity against Pseudomonas aeruginosa isolate TX292 harboring beta-lactamase AmpD1 11-nt deletion at nt 5064907 and frameshift mutation obtained from patient with non-cystic fibrosis by agar dilution method
# Pseudomonas aeruginosa [30] = test: Antimicrobial activity against Pseudomonas aeruginosa isolate 164CD harboring beta-lactamase AmpD1 Leu32Pro, Gly46Ser, Gly148Ala mutant obtained from patient with non-cystic fibrosis by agar dilution method
# Pseudomonas aeruginosa [31] = test: Antimicrobial activity against Pseudomonas aeruginosa isolate 164CD obtained from patient with non-cystic fibrosis by agar dilution method
# Pseudomonas aeruginosa [32] = test: Antimicrobial activity against Pseudomonas aeruginosa isolate GB57 obtained from patient with non-cystic fibrosis by Etest in presence of beta-lactamase inhibitor Tazobactam
# Pseudomonas aeruginosa [33] = test: Antimicrobial activity against Pseudomonas aeruginosa isolate TX292 obtained from patient with non-cystic fibrosis by Etest in presence of beta-lactamase inhibitor Tazobactam
# Pseudomonas aeruginosa [34] = test: Antimicrobial activity against Pseudomonas aeruginosa isolate PA24 obtained from patient with cystic fibrosis by agar dilution method in presence of beta-lactamase inhibitor Tazobactam
# Pseudomonas aeruginosa [35] = test: Antimicrobial activity against Pseudomonas aeruginosa PAO1 by Etest
# Pseudomonas aeruginosa [36] = test: Antimicrobial activity against Pseudomonas aeruginosa isolate PA113 obtained from patient with cystic fibrosis by agar dilution method in presence of beta-lactamase inhibitor Tazobactam
# Pseudomonas aeruginosa [37] = test: Antimicrobial activity against Pseudomonas aeruginosa PAO1 by agar dilution method in presence of beta-lactamase inhibitor Tazobactam
# Pseudomonas aeruginosa [38] = test: Antimicrobial activity against Pseudomonas aeruginosa isolate TX291 obtained from patient with non-cystic fibrosis by Etest in presence of beta-lactamase inhibitor Tazobactam
# Pseudomonas aeruginosa [39] = test: Antimicrobial activity against Pseudomonas aeruginosa isolate GB61 obtained from patient with non-cystic fibrosis by Etest in presence of beta-lactamase inhibitor Tazobactam
# Pseudomonas aeruginosa [40] = test: Antimicrobial activity against Pseudomonas aeruginosa isolate PA22 obtained from patient with cystic fibrosis by agar dilution method in presence of beta-lactamase inhibitor Tazobactam
# Pseudomonas aeruginosa [41] = test: Antimicrobial activity against Pseudomonas aeruginosa isolate PA367 obtained from patient with cystic fibrosis by agar dilution method in presence of beta-lactamase inhibitor Tazobactam
# Pseudomonas aeruginosa [42] = test: Antimicrobial activity against Pseudomonas aeruginosa isolate 164CD obtained from patient with non-cystic fibrosis by Etest in presence of beta-lactamase inhibitor Tazobactam
Compound,MIC (Pseudomonas aeruginosa [1]) [µg/mL],MIC (Pseudomonas aeruginosa [2]) [µg/mL],MIC (Pseudomonas aeruginosa [3]) [µg/mL],MIC (Pseudomonas aeruginosa [4]) [µg/mL],MIC (Pseudomonas aeruginosa [5]) [µg/mL],MIC (Pseudomonas aeruginosa [6]) [µg/mL],MIC (Pseudomonas aeruginosa [7]) [µg/mL],MIC (Pseudomonas aeruginosa [8]) [µg/mL],MIC (Pseudomonas aeruginosa [9]) [µg/mL],MIC (Pseudomonas aeruginosa [10]) [µg/mL],MIC (Pseudomonas aeruginosa [31]) [µg/mL],further results
C[C@H]1[C@H](NC(=O)/C(=N\OC(C)(C)C(=O)O)c2csc(N)n2)C(=O)N1S(=O)(=O)O [AZTREONAM],64,4,4,128,64,> 256,48,16,> 256,4,–,–
CO/N=C(\C(=O)N[C@@H]1C(=O)N2C(C(=O)[O-])=C(C[N+]3(C)CCCC3)CS[C@H]12)c1csc(N)n1 [CEFEPIME],32,1,16,64,32,> 256,32,16,> 256,16,–,–
CC(C)(O/N=C(\C(=O)N[C@@H]1C(=O)N2C(C(=O)[O-])=C(C[n+]3ccccc3)CS[C@H]12)c1csc(N)n1)C(=O)O [CEFTAZIDIME],32,1,32,128,32,–,–,32,–,16,128,diameter of the inhibition zone (DIZ) (Pseudomonas aeruginosa [11]): 8 mm; diameter of the inhibition zone (DIZ) (Pseudomonas aeruginosa [12]): 8 mm; diameter of the inhibition zone (DIZ) (Pseudomonas aeruginosa [13]): 10 mm; MIC (Pseudomonas aeruginosa [14]): > 128 µg/mL; diameter of the inhibition zone (DIZ) (Pseudomonas aeruginosa [15]): 12 mm; diameter of the inhibition zone (DIZ) (Pseudomonas aeruginosa [16]): 10 mm; diameter of the inhibition zone (DIZ) (Pseudomonas aeruginosa [17]): 8 mm; diameter of the inhibition zone (DIZ) (Pseudomonas aeruginosa [18]): 6 mm; diameter of the inhibition zone (DIZ) (Pseudomonas aeruginosa [19]): 8 mm; MIC (Pseudomonas aeruginosa [20]): 128 µg/mL; diameter of the inhibition zone (DIZ) (Pseudomonas aeruginosa [21]): 9 mm; diameter of the inhibition zone (DIZ) (Pseudomonas aeruginosa [22]): 11 mm; diameter of the inhibition zone (DIZ) (Pseudomonas aeruginosa [23]): 18 mm; diameter of the inhibition zone (DIZ) (Pseudomonas aeruginosa [24]): 17 mm; diameter of the inhibition zone (DIZ) (Pseudomonas aeruginosa [25]): 10 mm; diameter of the inhibition zone (DIZ) (Pseudomonas aeruginosa [26]): 9 mm; diameter of the inhibition zone (DIZ) (Pseudomonas aeruginosa [27]): 10 mm; diameter of the inhibition zone (DIZ) (Pseudomonas aeruginosa [28]): 6 mm; diameter of the inhibition zone (DIZ) (Pseudomonas aeruginosa [29]): 11 mm; diameter of the inhibition zone (DIZ) (Pseudomonas aeruginosa [30]): 8 mm
CCN1CCN(C(=O)N[C@@H](C(=O)N[C@@H]2C(=O)N3[C@@H]2SC(C)(C)[C@@H]3C(=O)O)c2ccccc2)C(=O)C1=O [PIPERACILLIN],256,–,64,256,256,–,> 256,128,> 256,128,> 1020,MIC (Pseudomonas aeruginosa [32]): > 256 µg/mL; MIC (Pseudomonas aeruginosa [33]): > 256 µg/mL; MIC (Pseudomonas aeruginosa [34]): 128 µg/mL; MIC (Pseudomonas aeruginosa [35]): 4 µg/mL; MIC (Pseudomonas aeruginosa [36]): 64 µg/mL; MIC (Pseudomonas aeruginosa [37]): 4 µg/mL; MIC (Pseudomonas aeruginosa [38]): > 256 µg/mL; MIC (Pseudomonas aeruginosa [39]): > 256 µg/mL; MIC (Pseudomonas aeruginosa [40]): 64 µg/mL; MIC (Pseudomonas aeruginosa [41]): 64 µg/mL; MIC (Pseudomonas aeruginosa [42]): > 256 µg/mL
